Assay results: ChEMBL document CHEMBL4020718, “Trifluoromethyl arylamides with antileukemia effect and intracellular inhibitory activity over serine/arginine-rich protein kinases (SRPKs)” (Eur J Med Chem, 2017)
Active and inactive are the calls of the source. The calls are words filed in the database; no cut-off is given here.

What was measured:
HL-60 [1] = test: Cytotoxicity against human HL60 cells assessed as reduction in cell viability up to 200 uM after 48 hrs by MTT assay; format: functional, cell-based
Method in brief: (§1)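 Cells (7x10^4/well) in RPMI-1640 with 10% FBS, 37 °C, 5% CO2; exposed to compound dilutions 0–200 µM (medium with 10% FBS, 0.4% DMSO) for 48 h. MTT added, 3 h at 37 °C, formazan dissolved in DMSO, absorbance 540 nm. IC50 from concentration–response; means ± standard deviation of three independent experiments.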

Jurkat = test: Cytotoxicity against human Jurkat cells assessed as reduction in cell viability up to 200 uM after 48 hrs by MTT assay; format: functional, cell-based; method in brief: as §1
NALM-6 [2] = test: Cytotoxicity against human NALM6 cells assessed as reduction in cell viability up to 200 uM after 48 hrs by MTT assay; format: functional, cell-based; method in brief: as §1
NALM-6 [3] = test: Effect on actin expression level in human NALM6 cells at 20 uM after 24 hrs by Western blot analysis; format: ADME, cell-based; conditions: nalm-6, 24 h
Method in brief: (§2)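 Nalm6 treated 24 h at 20 µM (DMSO vehicle control), lysed at 2x10^7 cells/mL in PBS with 1% NP40, 1 mM EDTA, 150 mM NaCl, 10 mM Tris pH 7.4 plus protease/phosphatase inhibitors; on ice 10 min, sonicated, spun 15000 xg; SDS-PAGE, PVDF, milk block overnight, primary and secondary antibody 2 h each; representative of three.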

NALM-6 [4] = test: Effect on SRPK1 expression level in human NALM6 cells at 20 uM after 24 hrs by Western blot analysis; format: functional, cell-based; method in brief: as §2
HL-60 [5] = test: Antiproliferative activity against human HL60 cells at 20 uM by trypan blue dye exclusion assay; format: functional, cell-based; conditions: TDE = time-dependent effect
Method in brief: (§3)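 Nalm6 at 1x10^4 or HL60 at 1.5x10^4 cells per well exposed to 20 µM; DMSO (0.4% v/v) as control. Viable cells counted by trypan blue exclusion on a hemocytometer at 0, 24, 48, 72 and 96 h; growth inhibition relative to control.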

Homo sapiens [6] = organism: Homo sapiens; test: Inhibition of SRPK in human NALM6 cells assessed as decrease in VEGF mRNA expression level at 20 uM after 24 hrs by qRT-PCR analysis; format: cell-based
Method in brief: (§4)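 Nalm6 given 20 µM for 24 h with 0.4% DMSO control; mRNA isolated with Tri Reagent, quantified spectrophotometrically, integrity checked on 1% agarose, then RT-PCR for target transcripts; one representative of three experiments.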

NALM-6 [7] = test: Effect on actin expression level in human NALM6 cells at 20 uM after 24 hrs by qRT-PCR analysis; format: ADME, cell-based; conditions: nalm-6, 24 h
NALM-6 [8] = test: Effect on SRPK2 expression level in human NALM6 cells at 20 uM after 24 hrs by Western blot analysis; format: functional, cell-based; method in brief: as §2
NALM-6 [9] = test: Induction of apoptosis in human NALM6 cells assessed as early apoptotic cells at 20 uM after 12 hrs by Annexin-V/FITC propidium iodide staining based flow cytometric analysis (reference value: 7.40%); format: functional
NALM-6 [10] = test: Induction of apoptosis in human NALM6 cells assessed as late apoptotic cells at 20 uM after 24 hrs by Annexin-V/FITC propidium iodide staining based flow cytometric analysis (reference value: 1.68%); format: functional
HL-60 [11] = test: Cytotoxicity against human HL60 cells assessed as cell growth inhibition at 20 uM after 96 hrs by trypan blue dye exclusion assay relative to control; format: functional; conditions: HL-60, 96 h, read-out: GI; method in brief: as §3
Homo sapiens [12] = organism: Homo sapiens; test: Inhibition of SRPK in human NALM6 cell lysates assessed as reduction in phospho-SR epitopes signal at 20 uM after 24 hrs by Western blot analysis; method in brief: as §2
NALM-6 [13] = test: Induction of autophagy in human NALM6 cells at 20 uM after 24 hrs by acridin orange staining based fluorescence microscopy; format: functional, cell-based
Method in brief: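 Nalm6 (7x10^4/well) exposed 24 h to 20 µM or 0.4% DMSO, washed in PBS, stained with 1 µM acridine orange at 37 °C for 15 min, washed, resuspended in PBS; autophagosomes (red fluorescence) viewed by fluorescence microscopy; three experiments.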

NALM-6 [14] = test: Synergistic cytotoxicity against human NALM6 cells assessed as reduction in cell viability by measuring combination index at 4.3 uM after 48 hrs in presence of 0.5 nM vincristine by MTT assay; format: functional
Homo sapiens [15] = organism: Homo sapiens; test: Inhibition of SRPK in human NALM6 cells assessed as decrease in RON mRNA expression level at 20 uM after 24 hrs by qRT-PCR analysis; format: cell-based; method in brief: as §4
NALM-6 [16] = test: Induction of apoptosis in human NALM6 cells assessed as viable cells at 20 uM after 24 hrs by Annexin-V/FITC propidium iodide staining based flow cytometric analysis (reference value: 90.10%); format: functional; conditions: NALM-6, 24 h, read-out: Activity
NALM-6 [17] = test: Induction of apoptosis in human NALM6 cells assessed as viable cells at 20 uM after 12 hrs by Annexin-V/FITC propidium iodide staining based flow cytometric analysis (reference value: 92.11%); format: functional; conditions: NALM-6, 12 h, read-out: Activity
Homo sapiens [18] = organism: Homo sapiens; test: Inhibition of SRPK in human NALM6 cells assessed as decrease in MAP2K2 mRNA expression level at 20 uM after 24 hrs by qRT-PCR analysis; format: cell-based; method in brief: as §4
NALM-6 [19] = test: Synergistic cytotoxicity against human NALM6 cells assessed as reduction in cell viability by measuring combination index at 8.5 uM after 48 hrs in presence of 1 nM vincristine by MTT assay; format: functional
PBMC = test: Cytotoxicity against PHA-stimulated human PBMC assessed as reduction in cell viability at 25 uM after 48 hrs by MTT assay; format: cell-based
Method in brief: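 Primary peripheral blood mononuclear cells seeded 1x10^5/well in complete RPMI; treated with 25 µM for 48 h. Viability by MTT (3 h, 37 °C, DMSO solubilization, 540 nm), vehicle taken as 100% viability; triplicate experiments, means ± standard deviation.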

NALM-6 [20] = test: Induction of apoptosis in human NALM6 cells assessed as early apoptotic cells at 20 uM after 24 hrs by Annexin-V/FITC propidium iodide staining based flow cytometric analysis (reference value: 8.22%); format: functional
Homo sapiens [21] = organism: Homo sapiens; test: Inhibition of SRPK in human NALM6 cells assessed as decrease in MAP2K1 mRNA expression level at 20 uM after 24 hrs by qRT-PCR analysis; format: cell-based; method in brief: as §4
NALM-6 [22] = test: Induction of apoptosis in human NALM6 cells assessed as necrotic cells at 20 uM after 12 hrs by Annexin-V/FITC propidium iodide staining based flow cytometric analysis (reference value: 0.04%); format: functional
NALM-6 [23] = test: Induction of apoptosis in human NALM6 cells assessed as necrotic cells at 20 uM after 24 hrs by Annexin-V/FITC propidium iodide staining based flow cytometric analysis (reference value: 0%); format: functional
NALM-6 [24] = test: Induction of apoptosis in human NALM6 cells assessed as late apoptotic cells at 20 uM after 12 hrs by Annexin-V/FITC propidium iodide staining based flow cytometric analysis (reference value: 0.45%); format: functional
NALM-6 [25] = test: Antiproliferative activity against human NALM6 cells at 20 uM by trypan blue dye exclusion assay; format: functional, cell-based; conditions: TDE = time-dependent effect; method in brief: as §3
NALM-6 [26] = test: Cytotoxicity against human NALM6 cells assessed as cell growth inhibition at 20 uM after 96 hrs by trypan blue dye exclusion assay relative to control; format: functional; conditions: NALM-6, 96 h, read-out: GI; method in brief: as §3
[27] = Homo sapiens, NALM-6, 48 h, read-out: IC50
[28] = Homo sapiens, HL-60, 48 h, read-out: IC50
[29] = Homo sapiens, Jurkat, 48 h, read-out: IC50

In the case of O=C(Nc1cc(C(F)(F)F)ccc1N1CCCCC1)c1cccnc1, the IC50 (HL-60 [1]; hl-60) is reported as “Not Active”, the IC50 (Jurkat; jurkat) is reported as “Not Active” and the IC50 (NALM-6 [2]; nalm-6) is reported as “Not Active”.

With O=C(Nc1cc(C(F)(F)F)ccc1Nc1ccc(Br)cc1)c1ccncc1 the IC50 (HL-60 [1]; hl-60) was “Not Active”, the IC50 (Jurkat; jurkat) was “Not Active” and the IC50 (NALM-6 [2]; [27]) was 51.9 µM.

In the case of CCN(CC)c1ccc(C(F)(F)F)cc1NC(=O)c1cccnc1, the IC50 (HL-60 [1]; [28]) is reported as 71 µM, the IC50 (Jurkat; jurkat) is reported as “Not Active” and the IC50 (NALM-6 [2]; [27]) is reported as 63.2 µM.

CCN(CC)c1ccc(C(F)(F)F)cc1NC(=O)c1cccnc1Cl was tested, and the IC50 (HL-60 [1]; [28]) was 84.1 µM, the IC50 (Jurkat; [29]) was 88.4 µM and the IC50 (NALM-6 [2]; nalm-6) was “Not Active”.

In the case of O=C(Nc1cc(C(F)(F)F)ccc1Nc1ccc(Br)cc1)c1cccnc1, the Activity (NALM-6 [3]) is reported as “Non-Toxic”, the IC50 (HL-60 [1]; [28]) is reported as 8.5 µM and the Activity (NALM-6 [4]) is reported as “inactive”. The Activity (HL-60 [5]) was “Tde”, the inhibition (Homo sapiens [6]) was “Active” and the Activity (NALM-6 [7]) was “Non-Toxic”. The Activity (NALM-6 [8]) was “inactive”, the Activity (NALM-6 [9]) was 12.33% and the Activity (NALM-6 [10]) was 0.92%. For the same compound, the IC50 (Jurkat; [29]) was 17.8 µM, the inhibition of growth at 20 µM (HL-60 [11]) was 38% and the inhibition (Homo sapiens [12]) was “Active”. For the same compound, the Activity (NALM-6 [13]) was “Active”, the IC50 (NALM-6 [2]; [27]) was 17 µM and the CI (NALM-6 [14]) was 0.45. For the same compound, the inhibition (Homo sapiens [15]) was “Active”, the viability at 20 µM (NALM-6 [16]) was 84.4% and the viability at 20 µM (NALM-6 [17]) was 87%. For the same compound, the inhibition (Homo sapiens [18]) was “Active”, the CI (NALM-6 [19]) was 0.78 and the Activity (PBMC) was “Non-Toxic”. For the same compound, the Activity (NALM-6 [20]) was 14.66%, the inhibition (Homo sapiens [21]) was “Active” and the Activity (NALM-6 [22]) was 0%. The Activity (NALM-6 [23]) was 0.01%, the Activity (NALM-6 [24]) was 0.67% and the Activity (NALM-6 [25]) was “Tde”. For the same compound, the inhibition of growth at 20 µM (NALM-6 [26]) was 66%.

For O=C(Nc1cc(C(F)(F)F)ccc1N1CCOCC1)c1cccnc1Cl, the IC50 (HL-60 [1]; hl-60) was “Not Active”, the IC50 (Jurkat; jurkat) was “Not Active” and the IC50 (NALM-6 [2]; nalm-6) was “Not Active”.

With CCN(CC)c1ccc(C(F)(F)F)cc1NC(=O)c1ccncc1 the IC50 (HL-60 [1]; [28]) was 89.7 µM, the IC50 (Jurkat; jurkat) was “Not Active” and the IC50 (NALM-6 [2]; [27]) was 63.6 µM.

For O=C(Nc1cc(C(F)(F)F)ccc1N1CCCCC1)c1ccccc1, the IC50 (HL-60 [1]; hl-60) was “Not Active”, the IC50 (Jurkat; jurkat) was “Not Active” and the IC50 (NALM-6 [2]; nalm-6) was “Not Active”.

With O=C(Nc1cc(C(F)(F)F)ccc1N1CCCC1)c1cccnc1 the IC50 (HL-60 [1]; hl-60) was “Not Active”, the IC50 (Jurkat; jurkat) was “Not Active” and the IC50 (NALM-6 [2]; nalm-6) was “Not Active”.

O=C(Nc1cc(C(F)(F)F)ccc1N1CCCCC1)c1cccnc1Cl was tested, and the IC50 (HL-60 [1]; hl-60) was “Not Active”, the IC50 (Jurkat; jurkat) was “Not Active” and the IC50 (NALM-6 [2]; nalm-6) was “Not Active”.

In the case of O=C(Nc1cc(C(F)(F)F)ccc1N1CCCCC1)c1ccncc1, the IC50 (HL-60 [1]; [28]) is reported as 38.3 µM, the inhibition (Homo sapiens [6]) is reported as “inactive” and the IC50 (Jurkat; [29]) is reported as 75.4 µM. The inhibition (Homo sapiens [12]) was “Active”, the IC50 (NALM-6 [2]; [27]) was 70.6 µM and the inhibition (Homo sapiens [15]) was “inactive”. The inhibition (Homo sapiens [18]) was “inactive” and the inhibition (Homo sapiens [21]) was “inactive”.
